{
  "source": "paper PMC8132106",
  "about": "(Cancer chemotherapy and pharmacology, 2019)",
  "key": {"[1]": {"test_system": "AR + TNBC", "settings": "cited from earlier work"}, "[2]": {"test": "Noncompartmental analysis of seviteronel plasma PK in patients", "format": "in vivo, human"}, "[3]": {"test": "Population PK model of seviteronel", "format": "in vivo, human", "settings": "for predicted accumulation: from simulated half-life 17.5 h", "outline": "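Dense and sparse plasma concentrations (sparse from cycle 1 day 14, then every other cycle; LC-MS/MS; BQL excluded) were pooled; fed and fasted first doses counted as separate patients. One-, two- and three-compartment models with first-order or saturable absorption/elimination were tested, with exponential between-subject variability. Covariates tested: sex, body weight, prandial status, dexamethasone. Selection used OFV (−2LL; ΔOFV > 3.84, α = 0.05). Evaluation used a VPC with 200 simulated replicates (5th/50th/95th percentiles) and a split-off trough validation dataset.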"}, "[4]": {"test": "Previously reported noncompartmental clinical PK of seviteronel", "format": "in vivo, human", "settings": "with BID dosing, predicted from half-lives of 6.4 to 9.2 h"}, "[5]": {"settings": "men taking 600 mg QD; cited from earlier work"}, "[6]": {"test_system": "CYP2C9", "settings": "1uM substrate over 60 min; ref unpublished data on file; cited from earlier work"}, "[7]": {"test_system": "CYP2C19", "settings": "1uM substrate over 60 min; ref unpublished data on file; cited from earlier work"}, "[8]": {"test_system": "CYP3A4", "settings": "1μM substrate over 60 min; ref unpublished data on file; cited from earlier work"}, "[9]": {"test_system": "CYP17 lyase", "settings": "cited from earlier work"}, "[10]": {"settings": "cited from earlier work"}, "[11]": {"test_system": "mCRPC", "settings": "compared to placebo, cited from earlier work"}, "[12]": {"settings": "apparent oral inter-compartmental clearance"}, "[13]": {"settings": "apparent oral total systemic clearance"}, "[14]": {"settings": "apparent oral volume of distribution of the central compartment"}, "[15]": {"settings": "apparent oral volume of distribution of the peripheral compartment"}, "[16]": {"settings": "transit rate between compartments of the transit absorption model"}},
  "note": "Read-outs that look alike come from different tables or passages of the source.",
  "data": [
    {"smiles": "CC(=O)O[C@H]1CC[C@@]2(C)C(=CC[C@@H]3[C@@H]2CC[C@]2(C)C(c4cccnc4)=CC[C@@H]32)C1", "note": "[abiraterone acetate]", "values": [
      {"measurement": "radiographic progression-free survival (rPFS)", "setting": "[1]; in combination with prednisone, women with AR + (> 0% by IHC) TNBC", "value": 11.2, "unit": "weeks"}
    ]},
    {"smiles": "CC(C)[C@](O)(c1ccc2cc(OC(F)F)c(OC(F)F)cc2c1)c1c[nH]nn1", "note": "[seviteronel]", "values": [
      {"measurement": "food effect on PK", "setting": "[2]; Study 001, fasted vs fed", "value": "no statistically-significant food effect"},
      {"measurement": "half-life longer with 48 h sampling than calculated with 0–24 h sampling", "setting": "[2]; Study 002", "value": "~ 60%"},
      {"measurement": "steady-state AUCTAU higher than first-dose AUCINF", "setting": "[2]; Study 002, QD dosing", "value": "~ 60%"},
      {"measurement": "steady-state trough levels with vs without dexamethasone", "setting": "[2]; dexamethasone 0.5 mg daily co-administration", "value": "no statistically significant differences were observed"},
      {"measurement": "accumulation at steady-state", "setting": "[2]; observed plasma concentrations, Fig. 1", "value": "~ 60%"},
      {"measurement": "CL/F, bootstrap mean estimate", "setting": "[3]; 200 replicates", "value": 6.89, "unit": "L/h"},
      {"measurement": "Ka, bootstrap mean estimate", "setting": "[3]; 200 replicates", "value": 2.47, "unit": "h⁻¹"},
      {"measurement": "Ktr, bootstrap mean estimate", "setting": "[3]; 200 replicates", "value": 1.98, "unit": "L/h"},
      {"measurement": "Q/F, bootstrap mean estimate", "setting": "[3]; 200 replicates", "value": 6.99, "unit": "L/h"},
      {"measurement": "V/F, bootstrap mean estimate", "setting": "[3]; 200 replicates", "value": 99.97, "unit": "L"},
      {"measurement": "Vp/F, bootstrap mean estimate", "setting": "[3]; 200 replicates", "value": 352.6, "unit": "L"},
      {"measurement": "BSV on CL/F", "setting": "[3]; after accounting for sex effect", "value": 45, "unit": "%"},
      {"measurement": "Q/F, base model estimate", "setting": "[3]; [12]", "value": 6.99, "unit": "L/h"},
      {"measurement": "Q/F, final model estimate", "setting": "[3]; [12]", "value": 6.99, "unit": "L/h"},
      {"measurement": "CL/F, base model estimate", "setting": "[3]; [13]", "value": 7.15, "unit": "L/h"},
      {"measurement": "CL/F, final model estimate", "setting": "[3]; [13]", "value": 6.69, "unit": "L/h"},
      {"measurement": "V/F, base model estimate", "setting": "[3]; [14]", "value": 69.9, "unit": "L"},
      {"measurement": "V/F, final model estimate", "setting": "[3]; [14]", "value": 99.97, "unit": "L"},
      {"measurement": "Vp/F, base model estimate", "setting": "[3]; [15]", "value": 369, "unit": "L"},
      {"measurement": "Vp/F, final model estimate", "setting": "[3]; [15]", "value": 343.4, "unit": "L"},
      {"measurement": "BSV of V/F", "setting": "[3]; before sex and body weight were included on CL/F", "value": 62.9, "unit": "%"},
      {"measurement": "dCLdSex, final model estimate", "setting": "[3]; covariate effect on CL/F by Sex", "value": 0.5883},
      {"measurement": "dCLdSex, bootstrap mean estimate", "setting": "[3]; covariate effect on CL/F by Sex, 200 replicates", "value": 0.559},
      {"measurement": "dCLdWt, final model estimate", "setting": "[3]; covariate effect on CL/F by body weight", "value": 0.2514},
      {"measurement": "dCLdWt, bootstrap mean estimate", "setting": "[3]; covariate effect on CL/F by body weight, 200 replicates", "value": 0.3595},
      {"measurement": "Between subject variability (%CV; ω) on Ka", "setting": "[3]; final model", "value": 133, "unit": "%"},
      {"measurement": "Between subject variability (%CV; ω) on Ktr", "setting": "[3]; final model", "value": 94.9, "unit": "%"},
      {"measurement": "Between subject variability (%CV; ω) on Q/F", "setting": "[3]; final model", "value": 51.5, "unit": "%"},
      {"measurement": "Between subject variability (%CV; ω) on V/F", "setting": "[3]; final model", "value": 51.4, "unit": "%"},
      {"measurement": "Between subject variability (%CV; ω) on Vp/F", "setting": "[3]; final model", "value": 35.9, "unit": "%"},
      {"measurement": "Between subject variability (%CV; ω) on CL/F", "setting": "[3]; final model, sex and body weight on CL/F", "value": 37.4, "unit": "%"},
      {"measurement": "Ka, base model estimate", "setting": "[3]; first-order absorption rate", "value": 1.99, "unit": "h⁻¹"},
      {"measurement": "Ka, final model estimate", "setting": "[3]; first-order absorption rate", "value": 2.49, "unit": "h⁻¹"},
      {"measurement": "BSV on CL/F", "setting": "[3]; overall, before covariates", "value": 59.6, "unit": "%"},
      {"measurement": "Ktr, base model estimate", "setting": "[3]; [16]", "value": 1.99, "unit": "L/h"},
      {"measurement": "Ktr, final model estimate", "setting": "[3]; [16]", "value": 1.99, "unit": "L/h"},
      {"measurement": "predicted accumulation", "setting": "[3]; with BID dosing", "value": 164, "unit": "%"},
      {"measurement": "predicted accumulation", "setting": "[3]; with QD dosing", "value": 63, "unit": "%"},
      {"measurement": "predicted accumulation to steady-state", "setting": "[4]", "value": "37–68%"},
      {"measurement": "CMAX", "setting": "[5]", "value": "4403 ± 1817", "unit": "ng/mL"},
      {"measurement": "loss of substrate", "setting": "[6]", "value": 100, "unit": "%"},
      {"measurement": "loss of substrate", "setting": "[7]", "value": 100, "unit": "%"},
      {"measurement": "loss of substrate", "setting": "[8]", "value": 57, "unit": "%"},
      {"measurement": "selectivity for inhibition of CYP17 lyase versus hydroxylase", "setting": "[9]", "value": "tenfold"},
      {"measurement": "DLTs", "setting": "[10]; 450 mg QD", "value": "no reported DLTs"},
      {"measurement": "time for drug-related adverse events to resolve to baseline", "setting": "[10]; CRPC men treated with seviteronel", "value": "2–3 weeks"},
      {"measurement": "Grade 1 events, 600 mg QD relative to 450 mg QD", "setting": "[10]; women", "value": "five times more"}
    ]},
    {"smiles": "CNC(=O)c1ccc(N2C(=S)N(c3ccc(C#N)c(C(F)(F)F)c3)C(=O)C2(C)C)cc1F", "note": "[enzalutamide]", "values": [
      {"measurement": "improvement in overall survival (OS)", "setting": "[11]; post-chemotherapy", "value": 4.8, "unit": "mo"},
      {"measurement": "overall reduction in risk of death", "setting": "[11]; post-chemotherapy", "value": 37, "unit": "%"},
      {"measurement": "improvement in overall survival (OS)", "setting": "[11]; pre-chemotherapy", "value": 2.4, "unit": "mo"},
      {"measurement": "overall reduction in risk of death", "setting": "[11]; pre-chemotherapy", "value": 29, "unit": "%"},
      {"measurement": "radiographic progression-free survival (rPFS)", "setting": "[1]; single-arm, open-label study, women with AR + (≥ 10% by IHC) TNBC", "value": 14.7, "unit": "weeks"}
    ]}
  ]
}
